Values after ≈ are worked out from the molar mass of the structure shown. Active and inactive are the calls of the source. The calls are words filed in the database; no cut-off is given here.
Experiments:
[1] = target: Dehydrogenase/reductase SDR family member 9 (Homo sapiens) (UniProt Q9BPW9); assay: Inhibition of 3alpha-HSD
[2] = system: Neutrophil; assay: Inhibition of serum-opsonized zymosan-stimulated ROS production in bovine neutrophils by luminol-dependent chemiluminescence assay; type: functional, cell-based; conditions: Bos taurus
[3] = system: HepG2; assay: Growth inhibition of human HepG2 cells; type: functional
Method in brief: (§1)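 GI50 or CC50 values were read from mean dose-response curves, with 4 parallels per concentration.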

[4] = Growth inhibition of human HM02 cells; type: functional; method in brief: as §1
[5] = system: HeLa; assay: Cytotoxicity against human HeLa cells; type: functional; method in brief: as §1
[6] = system: L929; assay: Antiproliferative activity against mouse L929 cells; type: cell-based; method in brief: as §1
[7] = system: MCF7; assay: Growth inhibition of human MCF7 cells; type: functional; method in brief: as §1
[8] = system: K562; assay: Antiproliferative activity against human K562 cells; type: functional; method in brief: as §1
[9] = target: T1, Prostaglandin G/H synthase 2 (Homo sapiens, UniProt P35354)
T1 sequence (P35354 whole entry): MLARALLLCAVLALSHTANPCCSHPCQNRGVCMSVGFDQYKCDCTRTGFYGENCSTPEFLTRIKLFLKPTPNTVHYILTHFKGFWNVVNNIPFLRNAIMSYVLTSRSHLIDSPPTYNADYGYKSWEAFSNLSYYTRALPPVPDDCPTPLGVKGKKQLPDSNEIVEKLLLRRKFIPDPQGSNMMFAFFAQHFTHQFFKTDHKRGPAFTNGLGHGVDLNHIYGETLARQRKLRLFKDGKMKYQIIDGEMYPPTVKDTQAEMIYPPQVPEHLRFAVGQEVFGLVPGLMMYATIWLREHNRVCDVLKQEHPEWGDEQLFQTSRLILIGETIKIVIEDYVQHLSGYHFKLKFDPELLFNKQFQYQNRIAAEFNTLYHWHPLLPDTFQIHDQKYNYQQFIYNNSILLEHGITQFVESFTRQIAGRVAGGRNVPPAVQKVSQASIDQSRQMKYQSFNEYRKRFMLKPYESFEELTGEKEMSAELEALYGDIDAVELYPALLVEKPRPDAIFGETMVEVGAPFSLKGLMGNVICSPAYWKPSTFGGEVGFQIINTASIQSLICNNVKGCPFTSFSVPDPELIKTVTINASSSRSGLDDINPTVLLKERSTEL

Chain of Dehydrogenase/reductase SDR family member 9 (Homo sapiens) (Q9BPW9 whole entry): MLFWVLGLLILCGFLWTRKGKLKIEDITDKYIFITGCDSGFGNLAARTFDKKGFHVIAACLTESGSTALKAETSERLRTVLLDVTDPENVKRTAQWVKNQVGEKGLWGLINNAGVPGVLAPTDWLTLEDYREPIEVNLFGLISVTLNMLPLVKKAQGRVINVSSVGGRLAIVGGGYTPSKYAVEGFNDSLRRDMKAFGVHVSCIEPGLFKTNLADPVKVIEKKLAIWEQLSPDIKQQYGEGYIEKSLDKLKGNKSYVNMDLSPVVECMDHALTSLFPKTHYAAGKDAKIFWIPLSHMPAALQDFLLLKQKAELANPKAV

Activity [1] | GI50 [3] [µg/mL] | GI50 [7] [µg/mL] | GI50 [8] [µM] | SMILES | Activity [2] | GI50 [4] [µg/mL] | CC50 [5] [µM] | GI50 [6] [µM] | IC50 [9] [µM]
Active | – | – | – | CC1=CC[C@@H]2C(C)(C)CCC[C@@]2(C)[C@@H]1CC1=CC(=O)C=CC1=O | Active | – | – | – | –
Active | 6 (≈ 16.7 µM) | 2.4 (≈ 6.69 µM) | 8.4 | C=C1CC[C@@H]2C(C)(C)CCC[C@@]2(C)[C@@H]1CC1=C(O)C(=O)C=C(OC)C1=O (racemic) | – | 5.3 (≈ 14.8 µM) | 72.1 | 20.9 | –
– | – | – | 1 | COc1cccc2c1C(=O)c1c(O)c3c(c(O)c1C2=O)C[C@@](O)(C(=O)CO)C[C@@H]3O[C@H]1C[C@H](N)[C@H](O)[C@H](C)O1 [DOXORUBICIN] | – | – | 2 | 1.2 | –
– | – | – | – | C=C1CC[C@@H]2C(C)(C)CCC[C@@]2(C)[C@@H]1CC1=CC(=O)C=CC1=O | Active | – | – | – | –
– | – | – | – | CC1=CC[C@@H]2C(C)(C)CCC[C@@]2(C)[C@@H]1Cc1cc(O)ccc1O | Active | – | – | – | –
Active | – | – | 26.6 | COC1=CC(=O)C(=O)C(C[C@@]2(C)C3=C(CC[C@@H]2C)C(C)(C)CCC3)=C1OC (racemic) | – | – | 61.3 | 73.4 | –
– | – | – | 6.1 | COC1=CC(=O)C(O)=C(C[C@@]2(C)C3=C(CC[C@@H]2C)C(C)(C)CCC3)C1=O (racemic) | – | – | 62.3 | 14 | –
Active | – | – | 21.1 | COc1c(C[C@H]2C(C)=CC[C@H]3C(C)(C)CCC[C@]23C)cc2c(c1C=O)OCO2 (racemic) [PROTECTED SIPHONODICTYAL C] | – | – | 41.4 | 24 | –
Active | – | – | 3.5 | CC1=CC[C@H]2C(C)(C)CCC[C@]2(C)[C@H]1/C=C1\C=C2OCOC2=CC1=O (racemic) | – | – | 7.4 | 6.2 | –
– | – | – | 25.6 | COc1ccc(O)c(O)c1C[C@@]1(C)C2=C(CC[C@@H]1C)C(C)(C)CCC2 (racemic) [SESQUITERPENE HYDROQUINONE] | – | – | 41.3 | 59.9 | –
– | – | – | 20.7 | COC1=CC(=O)C(OC)=C(/C=C2\[C@@H](C)CC[C@H]3C(C)(C)CCC[C@]23C)C1=O | – | – | 75.3 | 41.6 | –
Active | – | – | – | C=C1CC[C@@H]2C(C)(C)CCC[C@@]2(C)[C@@H]1Cc1cc(O)ccc1O | Active | – | – | – | –
– | – | – | 6.2 | C=C1CC[C@H]2C(C)(C)CCC[C@]2(C)[C@H]1/C=C1\C=C2OCOC2=CC1=O (racemic) [SESQUITERPENE CYCLOHEXADIENONE] | – | – | 20.6 | 12.9 | –
Active | 3.6 (≈ 10 µM) | 2.6 (≈ 7.25 µM) | 13.4 | COC1=CC(=O)C(O)=C(/C=C2\[C@@H](C)CC[C@H]3C(C)(C)CCC[C@]23C)C1=O (racemic) | – | 3.1 (≈ 8.65 µM) | 75.1 | 27.1 | –

SMILES | Activity [1] | GI50 [3] [µg/mL] | GI50 [7] [µg/mL] | GI50 [8] [µM] | Activity [2] | GI50 [4] [µg/mL] | CC50 [5] [µM] | GI50 [6] [µM] | IC50 [9] [µM]
COc1ccc(O)c(O)c1/C=C1\[C@@H](C)CC[C@H]2C(C)(C)CCC[C@]12C (racemic) [(+/-)-WIEDENDIOL B] | Active | – | – | 35.8 | – | – | 38.1 | 63.1 | 0.7

Source: ChEMBL document CHEMBL1152740, “Synthesis and pharmacological activities of some sesquiterpene quinones and hydroquinones” (Bioorg Med Chem, 2009)
